Reference: ChEMBL document CHEMBL1141492, “Potent, exceptionally selective, orally bioavailable inhibitors of TNF-alpha Converting Enzyme (TACE): novel 2-substituted-1H-benzo[d]imidazol-1-yl)methyl)benzamide P1' substituents” (Bioorg Med Chem Lett, 2008)

Columns and labels:
Stromelysin-1 = Stromelysin-1 (Homo sapiens, UniProt P08254); assay: Inhibition of MMP3
Stromelysin-2 = Stromelysin-2 (Homo sapiens, UniProt P09238); assay: Inhibition of MMP10
Outline: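 MMP Ki values come from a single determination.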

[1] = molecular target: Matrix metalloproteinase-9 (Homo sapiens, UniProt P14780); assay: Inhibition of MMP9
Sequence of Matrix metalloproteinase-9 (P14780 whole entry): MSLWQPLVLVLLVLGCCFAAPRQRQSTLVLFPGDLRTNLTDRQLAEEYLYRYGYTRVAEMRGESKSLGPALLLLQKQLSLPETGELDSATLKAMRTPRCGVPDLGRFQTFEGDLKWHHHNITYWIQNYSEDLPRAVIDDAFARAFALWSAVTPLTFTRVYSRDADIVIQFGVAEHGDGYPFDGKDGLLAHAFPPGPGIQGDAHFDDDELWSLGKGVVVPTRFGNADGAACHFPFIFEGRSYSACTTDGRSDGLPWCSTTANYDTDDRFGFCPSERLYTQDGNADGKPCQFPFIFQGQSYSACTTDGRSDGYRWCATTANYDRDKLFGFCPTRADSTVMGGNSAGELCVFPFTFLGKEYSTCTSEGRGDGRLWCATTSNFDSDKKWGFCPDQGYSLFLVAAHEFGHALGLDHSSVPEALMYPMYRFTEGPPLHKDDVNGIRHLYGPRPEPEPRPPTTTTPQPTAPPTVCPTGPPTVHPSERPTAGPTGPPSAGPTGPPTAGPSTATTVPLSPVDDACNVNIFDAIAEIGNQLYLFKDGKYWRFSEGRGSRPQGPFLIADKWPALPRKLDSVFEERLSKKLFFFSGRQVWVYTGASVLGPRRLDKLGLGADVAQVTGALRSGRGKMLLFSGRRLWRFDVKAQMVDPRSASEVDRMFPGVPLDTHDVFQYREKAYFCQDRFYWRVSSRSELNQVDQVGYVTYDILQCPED

[2] = molecular target: 72 kDa type IV collagenase (Homo sapiens, UniProt P08253); assay: Inhibition of MMP2
Sequence of 72 kDa type IV collagenase (P08253 whole entry): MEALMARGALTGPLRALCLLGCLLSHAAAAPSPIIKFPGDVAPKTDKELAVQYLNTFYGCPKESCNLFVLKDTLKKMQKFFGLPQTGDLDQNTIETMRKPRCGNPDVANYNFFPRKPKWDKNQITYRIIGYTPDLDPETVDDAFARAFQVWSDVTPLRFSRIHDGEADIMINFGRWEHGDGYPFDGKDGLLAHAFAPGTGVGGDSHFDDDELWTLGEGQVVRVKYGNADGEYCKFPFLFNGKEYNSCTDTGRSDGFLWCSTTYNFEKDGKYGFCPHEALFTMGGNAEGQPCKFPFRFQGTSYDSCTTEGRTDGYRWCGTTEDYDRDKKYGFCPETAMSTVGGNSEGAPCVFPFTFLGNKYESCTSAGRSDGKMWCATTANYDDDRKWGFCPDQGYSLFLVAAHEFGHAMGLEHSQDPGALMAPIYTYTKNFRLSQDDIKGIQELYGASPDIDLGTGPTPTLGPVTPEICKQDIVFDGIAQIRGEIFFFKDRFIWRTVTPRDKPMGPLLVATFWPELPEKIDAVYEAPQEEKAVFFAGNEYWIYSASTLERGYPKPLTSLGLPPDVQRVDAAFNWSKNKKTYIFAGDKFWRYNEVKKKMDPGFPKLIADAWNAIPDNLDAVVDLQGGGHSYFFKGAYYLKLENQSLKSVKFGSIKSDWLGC

Matrilysin = molecular target: T1, Matrilysin (Homo sapiens, UniProt P09237); assay: Inhibition of MMP7
T1 sequence (P09237 whole entry): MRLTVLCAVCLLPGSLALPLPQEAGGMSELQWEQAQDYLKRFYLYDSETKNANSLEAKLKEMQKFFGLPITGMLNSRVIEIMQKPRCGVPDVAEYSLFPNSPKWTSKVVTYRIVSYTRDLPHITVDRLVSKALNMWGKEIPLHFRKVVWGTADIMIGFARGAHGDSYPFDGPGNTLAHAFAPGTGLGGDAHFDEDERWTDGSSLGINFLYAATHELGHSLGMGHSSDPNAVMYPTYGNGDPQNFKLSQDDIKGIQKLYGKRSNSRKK

[3] = molecular target: Matrix metalloproteinase-14 (Homo sapiens, UniProt P50281); assay: Inhibition of MMP14
[4] = molecular target: Disintegrin and metalloproteinase domain-containing protein 17 (Sus scrofa, UniProt O77636); assay: Inhibition of semi purified pig TACE
Sequence of Disintegrin and metalloproteinase domain-containing protein 17 (O77636 whole entry, the tested form may be a part): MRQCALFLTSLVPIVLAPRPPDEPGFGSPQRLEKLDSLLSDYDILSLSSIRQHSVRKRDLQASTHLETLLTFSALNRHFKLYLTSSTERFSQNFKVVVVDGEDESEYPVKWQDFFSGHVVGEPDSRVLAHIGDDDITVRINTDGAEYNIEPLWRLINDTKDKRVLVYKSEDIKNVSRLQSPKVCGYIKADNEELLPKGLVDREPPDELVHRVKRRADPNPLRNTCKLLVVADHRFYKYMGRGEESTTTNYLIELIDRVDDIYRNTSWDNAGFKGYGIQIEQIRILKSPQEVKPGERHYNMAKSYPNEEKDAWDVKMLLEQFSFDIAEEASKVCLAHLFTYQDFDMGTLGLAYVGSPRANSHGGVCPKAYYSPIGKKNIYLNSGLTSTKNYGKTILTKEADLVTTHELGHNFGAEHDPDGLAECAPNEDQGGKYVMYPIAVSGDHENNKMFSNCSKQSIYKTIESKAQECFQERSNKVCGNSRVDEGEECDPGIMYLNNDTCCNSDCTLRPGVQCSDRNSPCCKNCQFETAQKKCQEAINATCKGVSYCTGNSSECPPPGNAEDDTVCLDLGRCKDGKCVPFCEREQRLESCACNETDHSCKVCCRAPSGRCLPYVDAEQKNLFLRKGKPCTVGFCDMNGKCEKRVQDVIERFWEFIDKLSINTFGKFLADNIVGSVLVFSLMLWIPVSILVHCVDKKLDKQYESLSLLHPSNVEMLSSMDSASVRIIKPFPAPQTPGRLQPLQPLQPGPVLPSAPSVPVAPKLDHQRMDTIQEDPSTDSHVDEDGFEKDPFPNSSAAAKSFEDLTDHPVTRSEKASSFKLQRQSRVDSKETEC

Blood = assay: Reduction of LPS-induced TNFalpha in human whole blood; type: functional, tissue-based
Outline: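 LPS-induced TNF-α production in human whole blood; suppression of TNF-α measured.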

[5] = molecular target: Matrix metalloproteinase-16 (Homo sapiens, UniProt P51512); assay: Inhibition of MMP16
Sequence of Matrix metalloproteinase-16 (P51512 whole entry): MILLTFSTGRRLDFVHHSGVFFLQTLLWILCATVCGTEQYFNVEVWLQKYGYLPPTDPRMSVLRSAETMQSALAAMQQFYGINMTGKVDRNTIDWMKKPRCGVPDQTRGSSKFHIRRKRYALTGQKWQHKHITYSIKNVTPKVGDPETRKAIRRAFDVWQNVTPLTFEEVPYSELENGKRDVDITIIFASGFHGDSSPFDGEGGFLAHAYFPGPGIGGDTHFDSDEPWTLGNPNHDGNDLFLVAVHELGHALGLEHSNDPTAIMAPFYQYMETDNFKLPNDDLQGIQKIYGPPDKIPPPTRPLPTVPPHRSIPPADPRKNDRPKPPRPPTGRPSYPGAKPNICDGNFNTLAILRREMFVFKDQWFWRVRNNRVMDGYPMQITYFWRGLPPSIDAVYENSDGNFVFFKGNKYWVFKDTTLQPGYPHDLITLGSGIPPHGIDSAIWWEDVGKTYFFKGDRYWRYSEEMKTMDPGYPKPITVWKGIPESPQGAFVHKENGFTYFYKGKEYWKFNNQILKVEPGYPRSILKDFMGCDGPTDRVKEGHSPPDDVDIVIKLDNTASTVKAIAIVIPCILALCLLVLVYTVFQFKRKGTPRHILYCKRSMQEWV

[6] = molecular target: Matrix metalloproteinase-15 (Homo sapiens, UniProt P51511); assay: Inhibition of MMP15
Sequence of Matrix metalloproteinase-15 (P51511 whole entry): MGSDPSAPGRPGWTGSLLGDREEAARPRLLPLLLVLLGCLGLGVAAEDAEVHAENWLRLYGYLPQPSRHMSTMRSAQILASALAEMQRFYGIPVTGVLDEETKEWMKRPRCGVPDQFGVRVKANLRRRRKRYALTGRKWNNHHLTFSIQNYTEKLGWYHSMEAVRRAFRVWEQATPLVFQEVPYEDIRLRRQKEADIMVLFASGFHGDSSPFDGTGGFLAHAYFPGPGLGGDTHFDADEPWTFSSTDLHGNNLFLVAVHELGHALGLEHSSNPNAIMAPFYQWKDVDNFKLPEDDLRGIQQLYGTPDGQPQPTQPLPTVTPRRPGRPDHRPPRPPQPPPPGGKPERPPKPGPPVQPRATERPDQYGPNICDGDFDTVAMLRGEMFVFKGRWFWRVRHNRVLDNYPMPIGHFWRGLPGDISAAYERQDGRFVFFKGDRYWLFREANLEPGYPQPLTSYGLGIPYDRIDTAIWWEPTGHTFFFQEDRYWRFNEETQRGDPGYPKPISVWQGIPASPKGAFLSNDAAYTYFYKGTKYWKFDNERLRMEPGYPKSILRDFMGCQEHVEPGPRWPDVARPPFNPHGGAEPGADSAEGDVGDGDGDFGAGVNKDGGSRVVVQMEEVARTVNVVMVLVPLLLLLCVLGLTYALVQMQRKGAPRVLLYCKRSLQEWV
Outline: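 Ki values against each MMP, each from a single determination.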

Interstitial collagenase = molecular target: T2, Interstitial collagenase (Homo sapiens, UniProt P03956); assay: Inhibition of MMP1
T2 sequence (P03956 whole entry): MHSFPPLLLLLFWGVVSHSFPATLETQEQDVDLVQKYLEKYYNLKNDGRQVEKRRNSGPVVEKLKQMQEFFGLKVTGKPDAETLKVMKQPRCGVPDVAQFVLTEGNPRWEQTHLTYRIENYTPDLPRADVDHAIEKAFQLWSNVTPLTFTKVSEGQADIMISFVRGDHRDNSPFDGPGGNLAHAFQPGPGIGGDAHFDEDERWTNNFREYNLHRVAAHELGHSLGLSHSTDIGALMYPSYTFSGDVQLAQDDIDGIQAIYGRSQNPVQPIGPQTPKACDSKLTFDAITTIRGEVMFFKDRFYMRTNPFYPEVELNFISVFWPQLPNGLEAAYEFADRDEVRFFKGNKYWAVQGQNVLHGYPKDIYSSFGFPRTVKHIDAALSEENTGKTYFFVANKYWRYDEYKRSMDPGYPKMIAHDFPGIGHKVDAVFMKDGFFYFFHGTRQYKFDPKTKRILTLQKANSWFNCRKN

Collagenase 3 = Collagenase 3 (Homo sapiens, UniProt P45452); assay: Inhibition of MMP13
[7] = Apparent permeability across human Caco-2 cells; type: ADME, cell-based
Outline: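 Apparent permeability measured across Caco-2 cell monolayers in the apical-to-basolateral (A→B) direction.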

[8] = Half life in Beagle dog at 8.0 mg/kg, po; conditions: in vivo
[9] = Tmax in Beagle dog at 8.0 mg/kg, po; conditions: in vivo
[10] = Protein binding in human serum; type: ADME, cell-free
[11] = AUC in Beagle dog at 2.0 mg/kg, iv; type: ADME, organism-based, Canis lupus familiaris; design: dose 2 mg/kg, route intravenous; conditions: plasma
Outline: (§1)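 Discrete or cassette (n-in-1) dosing, given intravenously and orally. Sprague–Dawley rats received 5.0 mg/kg iv and 8.0 mg/kg po; beagle dogs received 2.0 mg/kg iv and 8.0 mg/kg po. Three animals per dosing group; averaged values reported. AUC is reported in nM h.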

[12] = Protein binding in rat serum; type: ADME, cell-free
[13] = Tmax in Sprague-Dawley rat at 8.0 mg/kg, po; type: ADME, organism-based; design: dose 8 mg/kg, route oral; conditions: in vivo; outline: as §1
[14] = AUC in Sprague-Dawley rat at 5.0 mg/kg, iv; type: ADME, organism-based; design: dose 5 mg/kg, route intravenous; conditions: plasma; outline: as §1
[15] = Half life in Sprague-Dawley rat at 8.0 mg/kg, po; type: ADME, organism-based; design: dose 8 mg/kg, route oral; conditions: in vivo; outline: as §1
Mus musculus = assay: Reduction of LPS-induced TNFalpha level in orally dosed mouse after 1 hr; type: functional; conditions: po
Outline: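 Mouse LPS endotoxemia model. LPS and test compound in vehicle were given together by oral gavage at t = 0 h, across several doses. Mice were euthanized 1 h post dose, blood was taken by cardiac puncture, and plasma TNF-α was measured. ED50 was calculated from the dose response.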

[16] = AUC in Beagle dog at 8.0 mg/kg, po; conditions: plasma
[17] = Protein binding in dog serum; type: ADME, cell-free, Canis lupus familiaris
[18] = Volume of distribution at steady state in Sprague-Dawley rat at 5.0 mg/kg, iv; type: ADME, organism-based; design: dose 5 mg/kg, route intravenous; conditions: in vivo, read-out: Vdss; outline: as §1
[19] = Half life in Beagle dog at 2.0 mg/kg, iv; type: ADME, organism-based, Canis lupus familiaris; design: dose 2 mg/kg, route intravenous; conditions: in vivo; outline: as §1
[20] = AUC in Sprague-Dawley rat at 8.0 mg/kg, po; type: ADME, organism-based; design: dose 8 mg/kg, route oral; conditions: plasma; outline: as §1
[21] = Oral bioavailability in Sprague-Dawley rat at 8.0 mg/kg; type: ADME, organism-based; conditions: in vivo; outline: as §1
[22] = Clearance in Sprague-Dawley rat at 5.0 mg/kg, iv; type: ADME, organism-based; design: dose 5 mg/kg, route intravenous; conditions: in vivo; outline: as §1
[23] = Clearance in Beagle dog at 2.0 mg/kg, iv; type: ADME, organism-based, Canis lupus familiaris; design: dose 2 mg/kg, route intravenous; conditions: in vivo; outline: as §1
[24] = Volume of distribution at steady state in Beagle dog at 2.0 mg/kg, iv; type: ADME, organism-based, Canis lupus familiaris; design: dose 2 mg/kg, route intravenous; conditions: in vivo, read-out: Vdss; outline: as §1
[25] = Half life in Sprague-Dawley rat at 5.0 mg/kg, iv; type: ADME, organism-based; design: dose 5 mg/kg, route intravenous; conditions: in vivo; outline: as §1
[26] = Oral bioavailability in Beagle dog at 8.0 mg/kg, po; conditions: in vivo
[27] = molecular target: T3, A disintegrin and metalloproteinase with thrombospondin motifs 5 (Homo sapiens, UniProt Q9UNA0); assay: Inhibition of ADAMTS5
T3 sequence (Q9UNA0 whole entry): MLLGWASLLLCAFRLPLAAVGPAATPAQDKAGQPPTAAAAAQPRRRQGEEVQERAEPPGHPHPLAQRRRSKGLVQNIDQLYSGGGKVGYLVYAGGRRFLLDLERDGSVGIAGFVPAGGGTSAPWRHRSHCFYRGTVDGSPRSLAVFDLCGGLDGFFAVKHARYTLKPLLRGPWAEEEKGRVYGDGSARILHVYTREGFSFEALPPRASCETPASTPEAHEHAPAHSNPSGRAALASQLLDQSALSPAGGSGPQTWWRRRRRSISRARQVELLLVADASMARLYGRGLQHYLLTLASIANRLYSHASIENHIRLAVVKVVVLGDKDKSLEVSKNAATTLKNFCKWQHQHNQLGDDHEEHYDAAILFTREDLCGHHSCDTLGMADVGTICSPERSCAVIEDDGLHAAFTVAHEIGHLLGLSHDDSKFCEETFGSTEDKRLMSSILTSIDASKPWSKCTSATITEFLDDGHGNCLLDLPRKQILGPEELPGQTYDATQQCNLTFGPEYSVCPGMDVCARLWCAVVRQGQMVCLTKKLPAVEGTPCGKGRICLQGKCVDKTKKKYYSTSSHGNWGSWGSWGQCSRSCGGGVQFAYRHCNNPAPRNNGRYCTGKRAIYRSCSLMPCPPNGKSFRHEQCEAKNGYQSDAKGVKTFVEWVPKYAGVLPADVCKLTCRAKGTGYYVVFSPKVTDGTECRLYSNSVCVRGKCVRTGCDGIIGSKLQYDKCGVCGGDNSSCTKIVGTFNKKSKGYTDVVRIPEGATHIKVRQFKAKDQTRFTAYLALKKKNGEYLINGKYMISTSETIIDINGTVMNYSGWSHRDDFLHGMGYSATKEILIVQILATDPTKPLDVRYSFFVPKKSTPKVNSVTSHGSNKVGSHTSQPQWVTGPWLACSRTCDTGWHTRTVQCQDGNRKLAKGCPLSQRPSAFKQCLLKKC

Neutrophil collagenase = Neutrophil collagenase (Homo sapiens, UniProt P22894); assay: Inhibition of MMP8
Sequence of Neutrophil collagenase (P22894 whole entry): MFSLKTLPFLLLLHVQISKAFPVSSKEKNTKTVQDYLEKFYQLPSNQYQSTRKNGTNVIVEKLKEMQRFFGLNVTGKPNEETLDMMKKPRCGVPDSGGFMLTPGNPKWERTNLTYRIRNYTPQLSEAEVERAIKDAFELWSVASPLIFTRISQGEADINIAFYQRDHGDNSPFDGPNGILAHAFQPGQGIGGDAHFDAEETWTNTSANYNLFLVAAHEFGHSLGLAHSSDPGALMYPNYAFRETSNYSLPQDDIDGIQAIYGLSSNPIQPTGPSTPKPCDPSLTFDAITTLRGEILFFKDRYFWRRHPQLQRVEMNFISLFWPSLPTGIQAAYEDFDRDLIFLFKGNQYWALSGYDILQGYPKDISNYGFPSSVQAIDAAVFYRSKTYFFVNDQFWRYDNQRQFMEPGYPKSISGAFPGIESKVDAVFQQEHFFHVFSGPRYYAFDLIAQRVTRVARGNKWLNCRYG

Sequence of Stromelysin-2 (P09238 whole entry): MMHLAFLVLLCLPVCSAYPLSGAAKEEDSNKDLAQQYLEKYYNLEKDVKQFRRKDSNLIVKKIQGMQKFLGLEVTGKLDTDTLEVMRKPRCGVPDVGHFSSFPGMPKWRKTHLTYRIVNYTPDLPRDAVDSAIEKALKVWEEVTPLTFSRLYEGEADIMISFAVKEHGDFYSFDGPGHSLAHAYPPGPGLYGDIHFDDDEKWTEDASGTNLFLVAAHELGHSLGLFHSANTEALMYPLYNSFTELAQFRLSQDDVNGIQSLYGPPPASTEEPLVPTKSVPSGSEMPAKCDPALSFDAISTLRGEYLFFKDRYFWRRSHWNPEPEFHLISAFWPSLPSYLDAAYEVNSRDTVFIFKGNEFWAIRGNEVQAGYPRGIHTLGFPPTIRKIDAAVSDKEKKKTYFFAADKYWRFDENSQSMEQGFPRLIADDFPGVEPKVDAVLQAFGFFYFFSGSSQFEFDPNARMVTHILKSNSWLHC
Sequence of Stromelysin-1 (P08254 whole entry): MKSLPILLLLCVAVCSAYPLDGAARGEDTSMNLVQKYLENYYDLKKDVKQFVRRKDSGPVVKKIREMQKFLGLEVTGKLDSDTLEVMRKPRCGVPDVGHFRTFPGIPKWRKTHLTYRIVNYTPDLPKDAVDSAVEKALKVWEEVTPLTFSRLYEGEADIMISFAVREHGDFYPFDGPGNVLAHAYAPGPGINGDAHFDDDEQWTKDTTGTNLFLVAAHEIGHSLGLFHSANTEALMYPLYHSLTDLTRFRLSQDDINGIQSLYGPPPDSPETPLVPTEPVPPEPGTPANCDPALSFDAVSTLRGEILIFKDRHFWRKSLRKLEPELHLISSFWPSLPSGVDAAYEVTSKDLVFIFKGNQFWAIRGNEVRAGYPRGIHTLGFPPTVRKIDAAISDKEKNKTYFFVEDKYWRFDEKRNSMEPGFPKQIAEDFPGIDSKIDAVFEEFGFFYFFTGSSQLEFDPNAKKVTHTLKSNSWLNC

Structure (SMILES)	Ki (Stromelysin-1) [nM]	IC50 (Stromelysin-2) [nM]	Ki [1] [nM]	Ki [2] [nM]	Ki (Matrilysin) [nM]	Ki [3] [nM]	IC50 [4] [nM]	IC50 (Blood) [nM]	Ki [5] [nM]	Ki [6] [nM]	Ki (Interstitial collagenase) [nM]	Ki (Collagenase 3) [nM]	Papp [7] [×10⁻⁶ cm/s]	bioavailability [21] [%]	clearance [22] [mL/min/kg]	other results
CSc1nc2ccccc2n1Cc1ccc(C(=O)N[C@@H]2CN(C(=O)OC(C)(C)C)C[C@@H]2C(=O)NO)cc1	> 4500	> 10000	> 2130	> 2130	4080	> 5290	< 1	62	> 5450	> 7090	> 2130	> 5030	0.2	–	–	–
Cc1nc2ccccc2n1Cc1ccc(C(=O)N[C@@H]2CN(C(=O)OC(C)(C)C)C[C@@H]2C(=O)NO)cc1	2610	1600	> 2130	> 2130	5860	> 5290	1	92	> 5550	> 7090	> 2130	> 5030	0.1	–	–	–
O=C(N[C@@H]1CCOC[C@@H]1C(=O)NO)c1ccc(Cn2c(C(F)(F)F)nc3ccccc32)cc1	–	> 10000	–	–	–	–	–	232	–	–	–	–	0.7	53	26.7	half-life [8]: 4.8 h; Tmax [9]: 0.5 h; fraction unbound [10]: 0.21; AUC [11]: 9.97 µM·h; fraction unbound [12]: 0.2; Tmax [13]: 0.3 h; AUC [14]: 6.85 µM·h; half-life [15]: 2.4 h; ED50 (Mus musculus): 1.9 mg/kg; AUC [16]: 39.5 µM·h; fraction unbound [17]: 0.2; Vd [18]: 1.5 L/kg; half-life [19]: 4.2 h; AUC [20]: 5.84 µM·h; clearance [23]: 10 mL/min/kg; Vd [24]: 1 L/kg; half-life [25]: 3.5 h; bioavailability [26]: 99%; Ki [27]: 1000 nM
CC(C)(F)c1nc2ccccc2n1Cc1ccc(C(=O)N[C@@H]2C[C@@]3(CCCO3)C[C@@H]2C(=O)NO)cc1	–	–	> 2130	> 3330	–	–	< 1	140	–	–	> 4950	–	2.4	33	40	–
CC(C)c1nc2ccccc2n1Cc1ccc(C(=O)N[C@@H]2CN(C(=O)OC(C)(C)C)C[C@@H]2C(=O)NO)cc1	3920	4600	> 2130	> 2130	3500	> 5290	1	70	> 5550	> 7090	> 2130	> 5030	0.2	–	–	Ki (Neutrophil collagenase): > 3060 nM
CC(F)(F)c1nc2ccccc2n1Cc1ccc(C(=O)N[C@@H]2CCOC[C@@H]2C(=O)NO)cc1	–	–	> 2130	> 3330	–	–	2.6	188	–	–	> 4950	–	0.7	55	20	–
CC(C)c1nc2ccccc2n1Cc1ccc(C(=O)N[C@@H]2CCC[C@@H]2C(=O)NO)cc1	–	–	> 2130	> 3330	–	–	1	65	–	–	> 4950	–	0.1	8	50	–
O=C(N[C@@H]1COC[C@@H]1C(=O)NO)c1ccc(Cn2c(C(F)(F)F)nc3ccccc32)cc1	–	–	> 2130	> 3330	–	–	1	102	–	–	> 4950	–	0.1	20	53.3	–
CC(C)c1nc2ccccc2n1Cc1ccc(C(=O)N[C@@H]2C[C@@]3(CCCO3)C[C@@H]2C(=O)NO)cc1	–	–	> 2130	> 3330	–	–	1.1	69	–	–	> 4950	–	0.1	22	115	–
